In ChEMBL document CHEMBL3576849, “De Novo Conception of Small Molecule Modulators Based on Endogenous Peptide Ligands: Pyrrolodiazepin-2-one γ-Turn Mimics That Differentially Modulate Urotensin II Receptor-Mediated Vasoconstriction ex Vivo” (J Med Chem, 2015):
Activity calls are given as the source filed them. The calls are words filed in the database; no cut-off is given here.

Legend:
[1] = target: T1, Urotensin-2 receptor (Rattus norvegicus) (UniProt P49684); experiment: Modulation of urotensin-2 receptor in Sprague-Dawley rat thoracic aortic ring assessed as human urotensin-2 Emax for induction of aortic ring contraction at 1 uM preincubated for 15 mins followed by human urotensin-2 addition (reference value: 116 +/- 3%)
T1 sequence (whole entry): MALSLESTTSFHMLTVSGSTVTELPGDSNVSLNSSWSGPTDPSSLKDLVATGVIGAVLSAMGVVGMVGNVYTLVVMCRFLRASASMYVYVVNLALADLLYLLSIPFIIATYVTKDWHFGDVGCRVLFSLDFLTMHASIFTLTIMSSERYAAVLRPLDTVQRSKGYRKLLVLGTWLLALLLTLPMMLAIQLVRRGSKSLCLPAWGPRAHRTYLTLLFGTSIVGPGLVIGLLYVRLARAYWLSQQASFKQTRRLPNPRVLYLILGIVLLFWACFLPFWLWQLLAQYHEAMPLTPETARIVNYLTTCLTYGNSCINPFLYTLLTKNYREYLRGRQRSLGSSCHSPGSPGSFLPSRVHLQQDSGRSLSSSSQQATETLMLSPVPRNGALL

[2] = target: T1, Urotensin-2 receptor (Rattus norvegicus); experiment: Modulation of urotensin-2 receptor in Sprague-Dawley rat thoracic aortic ring assessed as reduction of human urotensin-2-induced aortic ring contraction preincubated for 15 mins followed by human urotensin-2 addition
[3] = target: T1, Urotensin-2 receptor (Rattus norvegicus); experiment: Modulation of urotensin-2 receptor in Sprague-Dawley rat thoracic aortic ring assessed as human urotensin-2 Emax for induction of aortic ring contraction at 4 uM preincubated for 15 mins followed by human urotensin-2 addition (reference value: 116 +/- 3%)
[4] = target: T1, Urotensin-2 receptor (Rattus norvegicus); experiment: Agonist activity at urotensin-2 receptor in Sprague-Dawley rat thoracic aortic ring assessed as induction of aortic ring contraction at 10 to 100 uM
Summary of the method: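 Thoracic aortic rings from adult male Sprague-Dawley rats (250–300 g, killed by CO2 asphyxiation); analog added alone to the organ chamber at 10 or 100 µM to test for contraction. 40 mM KCl contractions served as control at start and end. Run at least in triplicate.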

[5] = target: T2, Urotensin-2 receptor (Homo sapiens) (UniProt Q9UKP6); experiment: Displacement of [125I]-human urotensin-2 from human urotensin-2 receptor expressed in CHO cells at 100 uM after 90 mins by gamma counting analysis relative to control; type: cell-based
T2 sequence (whole entry): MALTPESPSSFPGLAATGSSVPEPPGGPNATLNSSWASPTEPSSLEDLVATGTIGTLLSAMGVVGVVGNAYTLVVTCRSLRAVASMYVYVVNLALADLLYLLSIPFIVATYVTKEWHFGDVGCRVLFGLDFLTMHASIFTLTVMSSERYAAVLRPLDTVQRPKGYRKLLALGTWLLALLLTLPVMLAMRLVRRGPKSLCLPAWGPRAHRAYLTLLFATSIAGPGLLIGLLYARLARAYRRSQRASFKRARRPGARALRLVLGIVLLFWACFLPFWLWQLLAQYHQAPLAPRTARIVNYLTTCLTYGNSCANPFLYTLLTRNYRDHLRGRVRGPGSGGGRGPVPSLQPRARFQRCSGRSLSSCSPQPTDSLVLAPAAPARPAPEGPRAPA
Summary of the method: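 Incubated 90 min at room temperature with 100 µM compound plus 0.2 nM 125I-hUII (chloramine-T labelled). Cells washed and lysed, bound radioactivity gamma-counted. Reported as % of specific binding without competitor; nonspecific binding defined with 10 µM hUII. At least triplicate.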

[6] = target: T1, Urotensin-2 receptor (Rattus norvegicus); experiment: Noncompetitive antagonist activity at urotensin-2 receptor in Sprague-Dawley rat thoracic aortic ring assessed as reduction in human urotensin-2-induced response at 4 uM by double reciprocal plot analysis
Rattus norvegicus = organism: Rattus norvegicus; experiment: Modulation of […] in Sprague-Dawley rat thoracic aortic ring assessed as change in human endothelin-1-induced aortic ring contraction at 1.4 x 10^-5 M
[7] = target: T1, Urotensin-2 receptor (Rattus norvegicus); experiment: Modulation of urotensin-2 receptor in Sprague-Dawley rat thoracic aortic ring assessed as urotensin-2 related peptide Emax for induction of aortic ring contraction at 14 uM preincubated for 15 mins followed by urotensin-2 related peptide addition (reference value: 132 +/- 4%)
[8] = target: T1, Urotensin-2 receptor (Rattus norvegicus); experiment: Modulation of urotensin-2 receptor in Sprague-Dawley rat thoracic aortic ring assessed as human urotensin-2 Emax for induction of aortic ring contraction at 14 uM preincubated for 15 mins followed by human urotensin-2 addition (reference value: 116 +/- 3%)
[9] = target: T2, Urotensin-2 receptor (Homo sapiens); experiment: Induction of [125I]-human urotensin-2 binding to human urotensin-2 receptor expressed in CHO cells at 100 uM after 90 mins by gamma counting analysis relative to control; type: cell-based
Summary of the method: (§1)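 Whole CHO cells stably expressing human UT, plated at 150,000 cells/well, incubated with test compound (100 µM) and 0.2 nM 125I-hUII for 90 min at room temperature. Cells were washed and lysed, and bound radioactivity was gamma-counted. Results are % of specific binding without competitor. Non-specific binding was defined with 10 µM hUII. At least triplicate; mean ± S.E.M.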

[10] = target: T1, Urotensin-2 receptor (Rattus norvegicus); experiment: Modulation of urotensin-2 receptor in Sprague-Dawley rat thoracic aortic ring assessed as urotensin-2 related peptide Emax for induction of aortic ring contraction at 10 uM preincubated for 15 mins followed by urotensin-2 related peptide addition (reference value: 132 +/- 4%)
[11] = target: T1, Urotensin-2 receptor (Rattus norvegicus); experiment: Modulation of urotensin-2 receptor in Sprague-Dawley rat thoracic aortic ring assessed as human urotensin-2 Emax for induction of aortic ring contraction at 10 uM preincubated for 15 mins followed by human urotensin-2 addition (reference value: 116 +/- 3%)
Summary of the method: (§2)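 Thoracic aortic rings from adult male Sprague-Dawley rats (250–300 g, killed by CO2). Rings were exposed to test compound for 15 min, then cumulative hUII concentration-response curves were run (10-10–3.10-6 M). Contraction is expressed as % of the 40 mM KCl response, with KCl given at the start and end. EC50/pEC50/Emax come from a variable-slope sigmoidal fit. At least triplicate.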

[12] = target: T2, Urotensin-2 receptor (Homo sapiens); experiment: Effect on [125I]-human urotensin-2 binding to human urotensin-2 receptor expressed in CHO cells at 100 uM after 90 mins by gamma counting analysis relative to control; type: cell-based; summary of the method: as §1
[13] = target: T1, Urotensin-2 receptor (Rattus norvegicus); experiment: Modulation of urotensin-2 receptor in Sprague-Dawley rat thoracic aortic ring assessed as urotensin-2 related peptide Emax for induction of aortic ring contraction at 8 uM preincubated for 15 mins followed by urotensin-2 related peptide addition (reference value: 132 +/- 4%)
[14] = target: T1, Urotensin-2 receptor (Rattus norvegicus); experiment: Modulation of urotensin-2 receptor in Sprague-Dawley rat thoracic aortic ring assessed as human urotensin-2 Emax for induction of aortic ring contraction at 8 uM preincubated for 15 mins followed by human urotensin-2 addition (reference value: 116 +/- 3%); summary of the method: as §2
[15] = target: T1, Urotensin-2 receptor (Rattus norvegicus); experiment: Modulation of urotensin-2 receptor in Sprague-Dawley rat thoracic aortic ring assessed as urotensin-2 related peptide Emax for induction of aortic ring contraction at 15 uM preincubated for 15 mins followed by urotensin-2 related peptide addition (reference value: 132 +/- 4%)
[16] = target: T1, Urotensin-2 receptor (Rattus norvegicus); experiment: Modulation of urotensin-2 receptor in Sprague-Dawley rat thoracic aortic ring assessed as human urotensin-2 Emax for induction of aortic ring contraction at 15 uM preincubated for 15 mins followed by human urotensin-2 addition (reference value: 116 +/- 3%); summary of the method: as §2
[17] = target: T1, Urotensin-2 receptor (Rattus norvegicus); experiment: Modulation of urotensin-2 receptor in Sprague-Dawley rat thoracic aortic ring assessed as human urotensin-2 Emax for induction of aortic ring contraction at 11 uM preincubated for 15 mins followed by human urotensin-2 addition (reference value: 116 +/- 3%)
[18] = target: T1, Urotensin-2 receptor (Rattus norvegicus); experiment: Modulation of urotensin-2 receptor in Sprague-Dawley rat thoracic aortic ring assessed as urotensin-2 related peptide Emax for induction of aortic ring contraction at 11 uM preincubated for 15 mins followed by urotensin-2 related peptide addition (reference value: 132 +/- 4%)

| Compound | Activity [4] | inhibition [5] [%] | Emax [10] [%] | Emax [11] [%] | Activity [12] | other results |
| --- | --- | --- | --- | --- | --- | --- |
| NCCCC[C@@H]1N[C@H](c2ccc(-c3ccccc3)cc2)c2[nH]c(C(=O)O)cc2N(CCc2ccc(O)cc2)C1=O | inactive | 25 | – | – | – | Emax [1]: 92%; Activity [2]: Dose-dependent effect; Emax [3]: 63%; Kb [6]: 2900 nM; pKb [6]: 5.54; Activity (Rattus norvegicus): inactive; Emax [7]: 185%; Emax [8]: 0% |
| NCCC[C@@H]1N=C(c2ccc(-c3ccccc3)cc2)c2[nH]c(C(=O)O)cc2N(CCc2ccc(O)cc2)C1=O | inactive | – | 93 | 97 | – | Activity [9]: 117% |
| NCCC[C@@H]1N[C@@H](c2cccc3ccccc23)c2[nH]c(C(=O)O)cc2N(CCc2ccc(O)cc2)C1=O | inactive | 25 | 238 | 148 | – | – |
| NCCC[C@@H]1N[C@H](c2cccc3ccccc23)c2[nH]c(C(=O)O)cc2N(CCc2ccc(O)cc2)C1=O | inactive | 25 | 210 | 139 | – | – |
| NCCCC[C@@H]1N=C(c2cccc3ccccc23)c2[nH]c(C(=O)O)cc2N(CCc2ccc(O)cc2)C1=O | inactive | – | – | – | inactive | Emax [13]: 60%; Emax [14]: 123% |
| NCCC[C@@H]1N=C(c2ccc3ccccc3c2)c2[nH]c(C(=O)O)cc2N(CCc2ccc(O)cc2)C1=O | inactive | – | 142 | 70 | inactive | – |
| NCCC[C@@H]1N=C(c2cccc3ccccc23)c2[nH]c(C(=O)O)cc2N(CCc2ccc(O)cc2)C1=O | inactive | – | 46 | 74 | inactive | – |
| NCCCC[C@@H]1N=C(c2ccc(-c3ccccc3)cc2)c2[nH]c(C(=O)O)cc2N(CCc2ccc(O)cc2)C1=O | inactive | – | – | – | inactive | Emax [15]: 110%; Emax [16]: 128% |
| NCCCC[C@@H]1N[C@@H](c2ccc3ccccc3c2)c2[nH]c(C(=O)O)cc2N(CCc2ccc(O)cc2)C1=O | inactive | 25 | 107 | 194 | – | – |
| NCCC[C@@H]1N[C@H](c2ccc(-c3ccccc3)cc2)c2[nH]c(C(=O)O)cc2N(CCc2ccc(O)cc2)C1=O | inactive | – | – | – | inactive | Emax [17]: 162%; Emax [18]: 139% |
| NCCCC[C@@H]1N[C@@H](c2ccc(-c3ccccc3)cc2)c2[nH]c(C(=O)O)cc2N(CCc2ccc(O)cc2)C1=O | inactive | – | – | – | inactive | Emax [7]: 113%; Emax [8]: 121% |
| NCCCC[C@@H]1N[C@H](c2ccc3ccccc3c2)c2[nH]c(C(=O)O)cc2N(CCc2ccc(O)cc2)C1=O | inactive | 25 | 217 | 175 | – | – |
| NCCCC[C@@H]1N=C(c2ccc3ccccc3c2)c2[nH]c(C(=O)O)cc2N(CCc2ccc(O)cc2)C1=O | inactive | – | 51 | 80 | inactive | – |
